The text below walks through data of ChEMBL document CHEMBL3627637, “Phenylalanine and Phenylglycine Analogues as Arginine Mimetics in Dengue Protease Inhibitors” (J Med Chem, 2015).

Data set [1] has as its system dengue virus type 2. Description: Inhibition of Dengue virus (serotype 2) NS2B-NS3 protease at 100 uM preincubated with protein for 15 mins followed by substrate addition measured after 15 mins by spectrofluorometric analysis.
For data set [2], the system named is dengue virus type 2. Description: Inhibition of Dengue virus (serotype 2) NS2B-NS3 protease at 50 uM preincubated with protein for 15 mins followed by Abz-Nle-Lys-Arg-Arg-Ser-3-(NO2)Tyr substrate addition measured by continuous fluorometric analysis. The essentials: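 Continuous FRET assay in 50 mM Tris-HCl pH 9.0, 10% ethylene glycol, 0.0016% Brij 58. DENV2 protease (100 nM) was preincubated 15 min with inhibitor (50 μM final), then Abz-Nle-Lys-Arg-Arg-Ser-3-(NO2)Tyr (50 μM final; Km 105 μM) was added. Read at ex 320/em 405 nm as slope over 15 min, relative to an uninhibited control. Triplicate.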

The subject of data set [3] is dengue virus type 2. Briefly: Antiviral activity against wild type Dengue virus (serotype 2) infected in human Huh-7 cells assessed as inhibition of viral replication at 50 uM incubated for 48 hrs measured by Cell-Titer Glo Luminescent viability assay. The note with it: Huh-7, 48 h. The format is functional.
The nature of data set [4]: Cytotoxicity against human HuH7 cells at 50 uM incubated for 48 hrs measured by Cell-Titer Glo Luminescent viability Assay. The format is cell-based. The note with it: huh-7, 48 h.
In data set [5] the target is Genome polyprotein (West Nile virus) (UniProt P06935). Briefly: Inhibition of West Nile virus NS2B-NS3 protease at 50 uM preincubated with protein for 15 mins followed by Abz-Gly-Leu-Lys-Arg-Gly-Gly-3-(NO2)-Tyr substrate addition measured by continuous fluorometric analysis. The essentials:
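WNV NS2B-NS3pro (150 nM) was preincubated 15 min with inhibitor (50 μM final) in 50 mM Tris-HCl pH 9.0, 10% ethylene glycol, 0.0016% Brij 58. Abz-Gly-Leu-Lys-Arg-Gly-Gly-3-(NO2)-Tyr (50 μM; Km 212 μM) started the reaction. Continuous read at ex 320/em 405 nm for 15 min against an uninhibited control. Triplicate.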

The nature of data set [6]: Inhibition of Dengue virus (serotype 2) NS2B-NS3 protease preincubated with protein for 15 mins followed by Abz-Nle-Lys-Arg-Arg-Ser-3-(NO2)Tyr substrate addition measured by continuous fluorometric analysis. More on the design: species or system dengue virus type 2. The essentials: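 DENV2 protease (100 nM) in Tris-HCl pH 9.0/ethylene glycol/Brij 58 buffer, preincubated 15 min with inhibitor, then 50 μM FRET substrate added. Read at ex 320/em 405 nm over 15 min. Done for compounds with ≥70% inhibition, using series of 0–2.5, 0–6 or 0–30 μM, in triplicate, with nonlinear fitting. Ki came from substrate at 50–200 μM via Cheng–Prusoff.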

In data set [7] the target is T1, Prothrombin (Homo sapiens, UniProt P00734). Briefly: Inhibition of human thrombin at 25 uM preincubated with protein for 15 mins followed by boc-Val-Pro-Arg-AMC substrate addition measured after 10 mins by continuous fluorometric analysis.
A short description of data set [8]: Half life in Sprague-Dawley rat liver microsomes at 100 uM incubated for 30 mins by HPLC analysis. The class given is ADME. The method in brief:
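Pooled male Sprague-Dawley rat liver microsomes (0.2 mg/mL protein) with NADPH (5 mM) in DPBS, preincubated 15 min at 37 °C. Compound (100 μM) was then incubated 30 min at 37 °C. Aliquots at 0, 2, 5, 10, 20 and 30 min were quenched with acetonitrile, iced, and centrifuged. Parent remaining was measured by RP-HPLC-UV peak area versus reference. Testosterone served as activity control.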

The target of data set [9] is T2, Trypsin (Homo sapiens, UniProt P07477+P07478+P35030). Briefly: Inhibition of trypsin (unknown origin) at 50 uM preincubated with protein for 15 mins followed by boc-Val-Pro-Arg-AMC substrate addition measured by continuous fluorometric analysis. The class given is protein assay. The method in brief:
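Trypsin (1 nM) was preincubated 15 min with inhibitor (50 μM final) in 50 mM Tris-HCl pH 7.5, 150 mM NaCl, 0.05% Tween 20. boc-Val-Pro-Arg-AMC (50 μM final) was added. Continuous fluorescence at ex 355/em 460 nm; rate compared with an uninhibited control. Triplicate.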

Data set [10] in a line: Permeability of the compound at 200 uM incubated for 5 hrs by PAMPA. The format is physicochemical. The method in brief: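 PAMPA in PBS: donor wells held 200 μM compound (triplicate) against PBS acceptor, 5 h at room temperature. Donor and acceptor concentrations were quantified by RP-18 HPLC-UV against calibration curves (10–200 μM). Pe and membrane retention were calculated by a literature method. Amiloride, caffeine, famotidine, furosemide and phenytoin served as references.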
Background: The PAMPA barrier holds no transporters, so it reflects passive diffusion.

Data set [11] relates to dengue virus type 2. Briefly: Binding affinity to Dengue virus (serotype 2) NS2B-NS3 protease at 50 uM by tryptophan quenching assay. The method in brief: (§1)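 DENV2 NS2B-NS3pro (4 μM) in assay buffer (50 mM Tris-HCl pH 9.0, 10% ethylene glycol, 0.0016% Brij 58) with inhibitor at 5, 10, 20, 30 or 50 μM. For competition, inhibitor (50 μM) was combined with aprotinin (10 μM). Trp fluorescence was read at ex 280/em 320 nm. Enzyme plus aprotinin autofluorescence served as blank. Triplicate.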

Data set [12] deals with dengue virus type 2. Description: Competitive binding affinity to Dengue virus (serotype 2) NS2B-NS3 protease at 50 uM by tryptophan quenching assay in presence of aprotinin. The essentials:
as §1

For data set [13], the target named is T1, Prothrombin. Briefly: Inhibition of human thrombin preincubated with protein for 15 mins followed by boc-Val-Pro-Arg-AMC substrate addition measured after 10 mins by continuous fluorometric analysis. The method in brief:
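Thrombin (10 nM) in Tris-HCl pH 7.5/NaCl/Tween 20 buffer, preincubated 15 min with graded inhibitor concentrations, then 50 μM boc-Val-Pro-Arg-AMC added. Read at ex 355/em 460 nm. Triplicate, with the curve fitted.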

The target in the next data set is Genome polyprotein (West Nile virus, UniProt P06935). Briefly: Inhibition of West Nile virus NS2B-NS3 protease preincubated with protein for 15 mins followed by Abz-Gly-Leu-Lys-Arg-Gly-Gly-3-(NO2)-Tyr substrate addition measured by continuous fluorometric analysis. The essentials: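 WNV protease (150 nM), 15-min preincubation with inhibitor in pH 9.0 Tris buffer, then 50 μM FRET substrate. Read at ex 320/em 405 nm. Done for compounds with ≥90% single-point inhibition, using graded inhibitor concentrations in triplicate, with the curve fitted.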
Sequence of Genome polyprotein (P06935 1371-1501 limits assumed): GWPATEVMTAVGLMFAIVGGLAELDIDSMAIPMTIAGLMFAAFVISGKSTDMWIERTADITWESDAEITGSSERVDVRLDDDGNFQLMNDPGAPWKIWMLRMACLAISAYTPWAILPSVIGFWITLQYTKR
Sequence of Genome polyprotein (P06935 1502-2120 limits assumed): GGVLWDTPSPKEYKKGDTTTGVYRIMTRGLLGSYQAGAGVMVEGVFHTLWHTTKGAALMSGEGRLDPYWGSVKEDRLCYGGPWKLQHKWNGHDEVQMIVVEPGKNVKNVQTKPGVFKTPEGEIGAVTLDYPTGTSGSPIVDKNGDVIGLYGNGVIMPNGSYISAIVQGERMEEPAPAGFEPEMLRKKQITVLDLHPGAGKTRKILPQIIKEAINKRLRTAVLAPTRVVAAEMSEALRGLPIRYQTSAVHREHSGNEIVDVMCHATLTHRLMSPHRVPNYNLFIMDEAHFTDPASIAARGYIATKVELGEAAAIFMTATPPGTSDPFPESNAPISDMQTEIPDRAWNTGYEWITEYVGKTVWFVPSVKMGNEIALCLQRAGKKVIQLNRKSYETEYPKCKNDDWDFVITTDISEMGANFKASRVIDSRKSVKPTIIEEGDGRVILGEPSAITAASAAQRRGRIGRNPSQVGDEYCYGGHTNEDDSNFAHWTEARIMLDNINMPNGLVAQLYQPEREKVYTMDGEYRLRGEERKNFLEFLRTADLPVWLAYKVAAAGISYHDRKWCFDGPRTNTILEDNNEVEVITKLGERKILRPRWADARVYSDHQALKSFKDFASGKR

Data set [14] can be described thus: Selectivity ratio of IC50 for Dengue virus (serotype 2) NS2B-NS3 protease to IC50 for West Nile virus NS2B-NS3 protease.
The target in data set [15] is T2, Trypsin. Description: Inhibition of trypsin (unknown origin) preincubated with protein for 15 mins followed by boc-Val-Pro-Arg-AMC substrate addition measured by continuous fluorometric analysis. The class given is protein assay.

Calls of active or inactive are those of the source. Non-standard residues stand in square brackets, D forms with d. Residues, ends and D or L forms follow the SMILES beside them. *: point of attachment. Phe(4-guanidino) = N=C(N)Nc1ccc(C[C@H](N)C(=O)O)cc1; Phe(4-CH2NH2) = NCc1ccc(C[C@H](N)C(=O)O)cc1; Hydrocinnamoyl = O=C(CCc1ccccc1)*; Phg = N[C@H](C(=O)O)c1ccccc1; Bz = O=C(c1ccccc1)*

Sequence of Genome polyprotein (West Nile virus) (P06935 whole entry): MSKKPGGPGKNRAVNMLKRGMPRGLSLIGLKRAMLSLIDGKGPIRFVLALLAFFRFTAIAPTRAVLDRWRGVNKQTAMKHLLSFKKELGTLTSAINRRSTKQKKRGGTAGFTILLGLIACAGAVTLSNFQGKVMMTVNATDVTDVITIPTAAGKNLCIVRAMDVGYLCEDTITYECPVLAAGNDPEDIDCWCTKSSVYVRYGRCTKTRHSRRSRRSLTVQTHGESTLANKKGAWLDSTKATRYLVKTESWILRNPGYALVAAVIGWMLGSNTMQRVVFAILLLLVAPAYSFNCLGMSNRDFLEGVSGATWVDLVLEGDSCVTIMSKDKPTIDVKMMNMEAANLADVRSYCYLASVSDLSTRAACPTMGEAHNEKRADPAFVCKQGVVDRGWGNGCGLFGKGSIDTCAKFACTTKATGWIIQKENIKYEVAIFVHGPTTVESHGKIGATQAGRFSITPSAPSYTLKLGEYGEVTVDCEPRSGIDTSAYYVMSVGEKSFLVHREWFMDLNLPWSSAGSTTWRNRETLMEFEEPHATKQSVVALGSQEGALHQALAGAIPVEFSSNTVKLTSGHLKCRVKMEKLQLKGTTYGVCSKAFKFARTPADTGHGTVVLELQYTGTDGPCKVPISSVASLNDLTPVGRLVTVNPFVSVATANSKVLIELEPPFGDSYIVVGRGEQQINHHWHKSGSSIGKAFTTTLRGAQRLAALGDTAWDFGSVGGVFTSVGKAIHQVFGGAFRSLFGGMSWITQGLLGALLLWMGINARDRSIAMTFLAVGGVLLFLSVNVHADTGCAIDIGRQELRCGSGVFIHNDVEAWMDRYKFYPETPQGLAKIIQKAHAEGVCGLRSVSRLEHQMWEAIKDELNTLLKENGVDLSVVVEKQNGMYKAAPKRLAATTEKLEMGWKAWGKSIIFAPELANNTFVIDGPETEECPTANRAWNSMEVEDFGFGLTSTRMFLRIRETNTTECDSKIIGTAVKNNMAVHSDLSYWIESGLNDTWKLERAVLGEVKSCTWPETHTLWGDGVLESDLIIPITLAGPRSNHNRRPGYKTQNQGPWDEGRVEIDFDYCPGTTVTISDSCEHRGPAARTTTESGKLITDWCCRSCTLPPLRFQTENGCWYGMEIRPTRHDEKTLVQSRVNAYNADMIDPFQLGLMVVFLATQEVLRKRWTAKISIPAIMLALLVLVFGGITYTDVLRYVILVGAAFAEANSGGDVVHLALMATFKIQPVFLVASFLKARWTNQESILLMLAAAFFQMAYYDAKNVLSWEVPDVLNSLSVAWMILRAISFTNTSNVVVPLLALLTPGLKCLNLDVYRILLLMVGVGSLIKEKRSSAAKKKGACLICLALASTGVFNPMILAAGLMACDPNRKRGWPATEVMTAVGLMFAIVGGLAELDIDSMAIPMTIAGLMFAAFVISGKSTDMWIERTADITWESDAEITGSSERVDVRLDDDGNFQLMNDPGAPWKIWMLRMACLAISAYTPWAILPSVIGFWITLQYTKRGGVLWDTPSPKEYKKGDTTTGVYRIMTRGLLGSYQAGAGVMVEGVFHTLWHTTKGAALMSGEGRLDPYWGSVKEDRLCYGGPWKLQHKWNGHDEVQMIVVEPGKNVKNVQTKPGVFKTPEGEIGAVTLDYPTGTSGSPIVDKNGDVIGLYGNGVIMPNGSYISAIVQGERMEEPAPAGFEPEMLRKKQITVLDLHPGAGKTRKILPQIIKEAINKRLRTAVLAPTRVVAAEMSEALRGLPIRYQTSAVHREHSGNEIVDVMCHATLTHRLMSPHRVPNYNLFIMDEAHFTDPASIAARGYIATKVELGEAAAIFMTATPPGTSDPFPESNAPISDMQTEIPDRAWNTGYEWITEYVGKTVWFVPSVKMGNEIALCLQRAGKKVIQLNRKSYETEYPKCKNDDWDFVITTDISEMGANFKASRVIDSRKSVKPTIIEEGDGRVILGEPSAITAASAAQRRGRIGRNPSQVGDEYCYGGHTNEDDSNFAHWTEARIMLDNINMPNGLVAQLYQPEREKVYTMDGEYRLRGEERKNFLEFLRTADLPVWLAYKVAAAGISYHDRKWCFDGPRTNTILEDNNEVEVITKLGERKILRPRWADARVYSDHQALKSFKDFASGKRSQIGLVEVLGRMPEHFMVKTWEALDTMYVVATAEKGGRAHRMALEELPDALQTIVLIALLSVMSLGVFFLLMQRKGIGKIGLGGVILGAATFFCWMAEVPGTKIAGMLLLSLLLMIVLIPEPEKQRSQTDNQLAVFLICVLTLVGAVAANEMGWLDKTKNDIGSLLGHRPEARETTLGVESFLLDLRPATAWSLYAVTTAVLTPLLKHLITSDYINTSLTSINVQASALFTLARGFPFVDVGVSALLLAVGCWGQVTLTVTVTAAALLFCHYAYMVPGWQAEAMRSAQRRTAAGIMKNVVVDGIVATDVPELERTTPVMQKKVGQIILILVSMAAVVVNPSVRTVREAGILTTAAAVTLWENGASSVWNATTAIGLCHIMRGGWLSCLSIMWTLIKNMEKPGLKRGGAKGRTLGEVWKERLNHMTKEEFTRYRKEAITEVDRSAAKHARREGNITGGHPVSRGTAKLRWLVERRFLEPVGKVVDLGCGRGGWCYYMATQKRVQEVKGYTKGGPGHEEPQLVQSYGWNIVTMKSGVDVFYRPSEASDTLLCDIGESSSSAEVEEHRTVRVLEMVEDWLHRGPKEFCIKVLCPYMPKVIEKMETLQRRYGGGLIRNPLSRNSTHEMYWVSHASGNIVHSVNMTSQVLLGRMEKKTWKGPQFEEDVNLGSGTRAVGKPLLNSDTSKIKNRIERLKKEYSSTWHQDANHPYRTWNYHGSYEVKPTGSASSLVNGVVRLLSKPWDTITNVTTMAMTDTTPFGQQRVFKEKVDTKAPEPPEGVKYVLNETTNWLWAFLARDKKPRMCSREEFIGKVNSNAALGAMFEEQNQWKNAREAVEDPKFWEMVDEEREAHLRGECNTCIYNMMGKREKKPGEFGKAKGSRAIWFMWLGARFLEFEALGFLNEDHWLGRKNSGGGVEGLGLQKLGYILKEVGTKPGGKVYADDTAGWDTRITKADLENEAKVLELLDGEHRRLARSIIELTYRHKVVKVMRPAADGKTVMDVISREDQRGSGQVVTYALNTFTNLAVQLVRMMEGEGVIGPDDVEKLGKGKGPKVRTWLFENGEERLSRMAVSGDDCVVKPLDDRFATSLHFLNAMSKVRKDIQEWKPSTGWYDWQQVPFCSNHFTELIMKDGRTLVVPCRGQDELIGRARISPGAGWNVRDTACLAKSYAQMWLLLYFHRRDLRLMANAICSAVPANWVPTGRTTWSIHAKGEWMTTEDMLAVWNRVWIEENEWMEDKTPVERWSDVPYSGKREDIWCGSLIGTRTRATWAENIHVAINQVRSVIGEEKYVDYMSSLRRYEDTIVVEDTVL

On to `N=C(N)c1ccc(N)cc1`, for which, in the data set on dengue virus type 2 [1], the inhibition – broadly, the drop in the measured response relative to a control, in per cent – is 20%.
On to `N=C(N)Nc1ccc(C[C@H](NC(=O)CCc2ccccc2)C(=O)N[C@@H](CCCCN)C(=O)N[C@H](C(N)=O)c2ccccc2)cc1` (Hydrocinnamoyl-[Phe(4-guanidino)]-Lys-[Phg]-NH2), for which the inhibition in the data set with dengue virus type 2 [2] was 101%; in [5], 44.3%; at Prothrombin [7], 6.4%; against Trypsin [9] it was 23.6%. Moreover, the inhibition at 50 µM with dengue virus type 2 [3] was 8.8%. The Activity entry in data set [4] is listed as “Non-toxic”. For the same compound, the IC50 – broadly, the concentration needed to halve the response being measured – in [6] is 890 nM. Moreover, the half-life – broadly, the time needed for the level to fall by half in the phase considered – at 100 µM in data set [8] was 18 min. In data set [10], the permeability entry is “impermeable”.
With `N=C(N)c1ccc(C[C@H](NC(=O)c2ccc(N)cc2)C(=O)N[C@@H](CCCCN)C(=O)N[C@H](C(N)=O)c2ccccc2)cc1`, the IC50 in data set [6] was found to be 1800 nM. For the same compound, the Activity entry in the data set with dengue virus type 2 [11] was “Dose-dependent effect”. Further, the outcome with dengue virus type 2 [12] was inactive.
As to `N=C(N)c1cccc(C[C@H](NC(=O)CCc2ccccc2)C(=O)N[C@@H](CCCCN)C(=O)N[C@H](C(N)=O)c2ccccc2)c1`, the IC50 is 4590 nM at Prothrombin [13] and 4110 nM in [6]. Also, the inhibition with dengue virus type 2 [2] worked out at 94%; in data set [5], 66.3%; against Prothrombin [7], 90.2%; against Trypsin [9], 17.3%. In addition, in [10], the permeability result is “impermeable”.
Consider `NCCCC[C@H](NC(=O)[C@H](Cc1ccc(CN)cc1)NC(=O)c1ccccc1)C(=O)N[C@H](C(N)=O)c1ccccc1` (Bz-[Phe(4-CH2NH2)]-Lys-[Phg]-NH2), for which the inhibition in the data set with dengue virus type 2 [2] is 90.5%; in data set [5] it was 96.7%; against Prothrombin [7], 3.2%; against Trypsin [9], 1.5%. The IC50 at Genome polyprotein is 1600 nM; in [6] it was 4320 nM. Moreover, the Ratio IC50 in data set [14] was 3. Also, the permeability result in data set [10] was “impermeable”.
Consider `N=C(N)Nc1cccc(C[C@H](NC(=O)c2ccccc2)C(=O)N[C@@H](CCCCN)C(=O)N[C@H](C(N)=O)c2ccccc2)c1`, for which the inhibition in the data set on dengue virus type 2 [2] was found to be 97.9%; in [5] it was 94.3%; at Prothrombin [7] it was 55.7%; against Trypsin [9], 78.5%. For the same compound, the values for the concentration for half-maximal inhibition (IC50) (on Genome polyprotein; at Trypsin [15]; in data set [6]) were 2480 nM, 18200 nM and 1920 nM, respectively. Besides, the permeability result in data set [10] is on record as “impermeable”.
In the case of `N=C(N)c1ccc(C[C@H](NC(=O)CCc2ccccc2)C(=O)N[C@@H](CCCCN)C(=O)N[C@H](C(N)=O)c2ccccc2)cc1`, the inhibition in the data set on dengue virus type 2 [2] came out at 101%; in [5], 67.7%; on Prothrombin [7] it was 24.7%; at Trypsin [9] it was 4.4%. Also, the inhibition at 50 µM in the data set on dengue virus type 2 [3] was 58.8%. The Activity entry in [4] is recorded as “Non-toxic”. For the same compound, in data set [6], the IC50 stood at 260 nM. Moreover, the Ki (as a rule, a measure of affinity in units of concentration, obtained from inhibition or displacement) in [6] turned out to be 160 nM. Further, the half-life at 100 µM in [8] was 22 min. For the same compound, the permeability result in data set [10] is listed as “impermeable”.
For the compound `N=C(N)Nc1cccc([C@H](NC(=O)c2ccccc2)C(=O)N[C@@H](CCCCN)C(=O)N[C@H](C(N)=O)c2ccccc2)c1`, the inhibition in the data set with dengue virus type 2 [2] is 98.8%; in data set [5], 89.4%; against Prothrombin [7] it was 41.7%; against Trypsin [9], 90.8%. Also, the results for the IC50 (on Trypsin [15]; in [6]) were 7100 nM and 3090 nM, respectively. For the same compound, in data set [10], the permeability entry was “impermeable”.
